Measurements taken from ChEMBL document CHEMBL5661986, “Discovery of the SMYD3 Inhibitor BAY-6035 Using Thermal Shift Assay (TSA)-Based High-Throughput Screening” (SLAS Discov, 2021).
Activity calls are given as the source filed them. The rule behind the calls is not given here.

Experiments:
[1] = target: Histone-lysine N-methyltransferase SUV39H1 (Homo sapiens) (UniProt O43463); assay: Inhibition of SUV39H1 (unknown origin)
[2] = target: Receptor-type tyrosine-protein kinase FLT3 (Homo sapiens, UniProt P36888); assay: Inhibition of FLT3 (unknown origin)
Chain of Receptor-type tyrosine-protein kinase FLT3 (P36888 whole entry): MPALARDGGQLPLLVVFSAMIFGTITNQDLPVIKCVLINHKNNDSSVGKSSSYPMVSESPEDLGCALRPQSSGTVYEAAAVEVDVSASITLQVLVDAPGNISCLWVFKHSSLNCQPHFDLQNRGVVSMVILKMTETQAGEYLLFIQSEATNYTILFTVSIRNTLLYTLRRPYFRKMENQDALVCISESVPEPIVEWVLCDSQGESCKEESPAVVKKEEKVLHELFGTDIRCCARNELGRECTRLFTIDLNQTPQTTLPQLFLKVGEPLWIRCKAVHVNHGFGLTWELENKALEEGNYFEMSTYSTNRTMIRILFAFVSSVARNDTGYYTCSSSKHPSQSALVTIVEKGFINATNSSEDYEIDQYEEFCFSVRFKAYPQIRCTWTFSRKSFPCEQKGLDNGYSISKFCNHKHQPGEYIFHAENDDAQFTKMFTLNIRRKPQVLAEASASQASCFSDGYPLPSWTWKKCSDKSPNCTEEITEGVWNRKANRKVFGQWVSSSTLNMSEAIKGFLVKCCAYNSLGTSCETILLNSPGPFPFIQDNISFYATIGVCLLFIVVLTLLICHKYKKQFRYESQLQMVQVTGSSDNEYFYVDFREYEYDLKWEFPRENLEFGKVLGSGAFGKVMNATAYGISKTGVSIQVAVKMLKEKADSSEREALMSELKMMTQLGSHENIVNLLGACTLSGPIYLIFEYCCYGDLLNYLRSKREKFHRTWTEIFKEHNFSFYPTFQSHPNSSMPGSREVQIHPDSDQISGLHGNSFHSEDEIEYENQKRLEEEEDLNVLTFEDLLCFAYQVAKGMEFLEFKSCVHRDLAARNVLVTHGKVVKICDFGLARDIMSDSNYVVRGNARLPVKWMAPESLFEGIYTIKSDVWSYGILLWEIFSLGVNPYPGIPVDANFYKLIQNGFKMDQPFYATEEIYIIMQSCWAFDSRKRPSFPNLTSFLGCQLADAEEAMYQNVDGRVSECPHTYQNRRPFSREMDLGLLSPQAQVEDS

[3] = target: T1, Histone-lysine N-methyltransferase SMYD3 (Homo sapiens) (UniProt Q9H7B4); assay: Binding affinity to recombinant human SMYD3 expressed in Escherichia coli assessed as fold change at varying MAP3K2 substrate concentration of upto 150 uM with 10 fold Km concentration by scintillation proximity assay
T1 sequence (whole entry): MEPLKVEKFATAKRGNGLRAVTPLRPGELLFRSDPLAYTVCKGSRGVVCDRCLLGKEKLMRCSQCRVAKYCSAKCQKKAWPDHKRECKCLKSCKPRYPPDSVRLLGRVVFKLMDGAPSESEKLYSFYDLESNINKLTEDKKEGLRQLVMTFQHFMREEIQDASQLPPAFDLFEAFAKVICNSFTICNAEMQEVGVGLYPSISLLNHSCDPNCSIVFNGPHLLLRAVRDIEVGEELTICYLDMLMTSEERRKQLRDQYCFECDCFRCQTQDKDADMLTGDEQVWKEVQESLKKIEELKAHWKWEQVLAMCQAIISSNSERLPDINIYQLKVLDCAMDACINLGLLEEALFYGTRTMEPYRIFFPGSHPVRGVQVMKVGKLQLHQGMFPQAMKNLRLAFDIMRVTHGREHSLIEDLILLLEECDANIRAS
Summary of the method: (§1)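 SPA, 10 nM SMYD3 methylating biotinylated MAP3K2 249–273 peptide with 3H-SAM in 20 mM Tris pH 9, 2.5 mM DTT, 0.01% Triton X-100; 40 min, 23 °C, GuHCl quench.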

[4] = target: Protein arginine N-methyltransferase 8 (Homo sapiens) (UniProt Q9NR22); assay: Inhibition of PRMT8 (unknown origin)
[5] = target: Protein arginine N-methyltransferase 9 (Homo sapiens) (UniProt Q6P2P2); assay: Inhibition of PRMT9 (unknown origin)
[6] = target: T1, Histone-lysine N-methyltransferase SMYD3 (Homo sapiens); conditions: dose 120.0 µM
[7] = Cytotoxicity against human MCF-10A cells assessed as inhibition of cell viability measured for 3 to 5 days by alamar blue staining based assay; format: toxicity
[8] = target: MAP kinase-interacting serine/threonine-protein kinase 1 (Homo sapiens, UniProt Q9BUB5); assay: Inhibition of MKNK1 (unknown origin) in presence of ATP
Chain of MAP kinase-interacting serine/threonine-protein kinase 1 (Q9BUB5 whole entry): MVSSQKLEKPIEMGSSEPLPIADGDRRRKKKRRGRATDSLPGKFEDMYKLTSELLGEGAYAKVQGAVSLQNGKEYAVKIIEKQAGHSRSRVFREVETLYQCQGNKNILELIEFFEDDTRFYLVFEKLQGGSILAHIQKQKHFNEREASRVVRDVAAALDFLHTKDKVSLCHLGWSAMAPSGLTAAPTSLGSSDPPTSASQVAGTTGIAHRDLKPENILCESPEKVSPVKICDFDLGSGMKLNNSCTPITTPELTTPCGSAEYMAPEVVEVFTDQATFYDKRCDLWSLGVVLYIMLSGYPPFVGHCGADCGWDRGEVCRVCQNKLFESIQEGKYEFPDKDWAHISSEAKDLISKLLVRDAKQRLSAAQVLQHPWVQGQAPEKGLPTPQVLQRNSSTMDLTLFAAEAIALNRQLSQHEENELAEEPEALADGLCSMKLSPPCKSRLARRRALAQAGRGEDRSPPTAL

[9] = target: T1, Histone-lysine N-methyltransferase SMYD3 (Homo sapiens); assay: Binding affinity to recombinant human SMYD3 expressed in Escherichia coli assessed as change in entropy at 0.3 mM by isothermal titration calorimetry
Summary of the method: (§2)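 Syringe held compound at 0.3 mM in 20 mM HEPES pH 7.4, 150 mM NaCl, 0.005% Tween 20, 2.5% DMSO; eight 4 µL injections at 180 s intervals into SMYD3.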

[10] = target: METTL3/METTL14 (Homo sapiens) (UniProt Q86U44+Q9HCE5); assay: Inhibition of METTL3/METTL14 (unknown origin); format: protein-complex assay
[11] = target: N-lysine methyltransferase KMT5A (Homo sapiens) (UniProt Q9NQR1); assay: Inhibition of SETD8 (unknown origin)
Chain of N-lysine methyltransferase KMT5A (Homo sapiens) (Q9NQR1 whole entry): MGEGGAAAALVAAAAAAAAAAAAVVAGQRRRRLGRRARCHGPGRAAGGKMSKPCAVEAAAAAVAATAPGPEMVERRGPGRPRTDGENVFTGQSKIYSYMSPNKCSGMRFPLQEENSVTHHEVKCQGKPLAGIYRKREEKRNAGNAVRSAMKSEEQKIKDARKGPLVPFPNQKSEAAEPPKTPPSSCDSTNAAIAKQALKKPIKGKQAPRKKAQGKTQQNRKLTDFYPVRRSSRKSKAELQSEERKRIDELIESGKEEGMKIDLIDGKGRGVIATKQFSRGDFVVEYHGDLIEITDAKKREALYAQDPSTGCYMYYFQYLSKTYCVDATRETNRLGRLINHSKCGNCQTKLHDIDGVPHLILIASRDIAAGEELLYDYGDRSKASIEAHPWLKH

[12] = target: Histone-lysine N-methyltransferase NSD2 (Homo sapiens) (UniProt O96028); assay: Inhibition of NSD2 (unknown origin)
[13] = target: Dual specificity tyrosine-phosphorylation-regulated kinase 1A (Homo sapiens, UniProt Q13627); assay: Inhibition of human DYRK1a
[14] = Lipophilicity, log D of the compound at pH 7.5; format: physicochemical; conditions: buffer
KYSE-30 = assay: Antiproliferative activity against human KYSE-30 cells assessed as inhibition of cell viability measured for 3 to 5 days by alamar blue staining based assay; format: functional
MDA-MB-231 = assay: Antiproliferative activity against human MDA-MB-231 cells assessed as inhibition of cell viability measured for 3 to 5 days by alamar blue staining based assay; format: functional
[15] = target: Vascular endothelial growth factor receptor 2 (Homo sapiens, UniProt P35968); assay: Inhibition of KDR (unknown origin) by HTRF assay
[16] = target: Platelet-derived growth factor receptor beta (Homo sapiens, UniProt P09619); assay: Inhibition of PDGFR beta (unknown origin)
Aurora kinase A = Aurora kinase A (Homo sapiens, UniProt O14965); assay: Inhibition of Aurora A (unknown origin) by HTRF assay
[17] = target: Interleukin-1 receptor-associated kinase 4 (Homo sapiens, UniProt Q9NWZ3); assay: Inhibition of IRAK4 (unknown origin) in BGG-buffer in presence of ATP
[18] = target: Histone-lysine N-methyltransferase 2C (Homo sapiens) (UniProt Q8NEZ4); assay: Inhibition of MLL3 (unknown origin)
[19] = target: Serine/threonine-protein kinase 4 (Homo sapiens, UniProt Q13043); assay: Inhibition of MST1 (unknown origin)
[20] = target: Protein arginine N-methyltransferase 6 (Homo sapiens) (UniProt Q96LA8); assay: Inhibition of PRMT6 (unknown origin)
Chain of Protein arginine N-methyltransferase 6 (Homo sapiens) (Q96LA8 whole entry, looked up): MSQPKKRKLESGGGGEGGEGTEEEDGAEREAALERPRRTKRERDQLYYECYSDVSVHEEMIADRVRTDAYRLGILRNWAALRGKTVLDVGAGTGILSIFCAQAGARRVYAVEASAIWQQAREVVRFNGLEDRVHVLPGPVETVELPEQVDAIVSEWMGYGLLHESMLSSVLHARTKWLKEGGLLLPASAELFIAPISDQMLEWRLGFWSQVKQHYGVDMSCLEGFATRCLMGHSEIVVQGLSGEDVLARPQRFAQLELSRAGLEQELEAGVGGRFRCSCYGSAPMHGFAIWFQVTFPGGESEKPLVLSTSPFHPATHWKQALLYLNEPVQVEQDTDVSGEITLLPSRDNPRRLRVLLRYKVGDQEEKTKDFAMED

[21] = target: DNA (cytosine-5)-methyltransferase 1 (Homo sapiens) (UniProt P26358); assay: Inhibition of DNMT1 (unknown origin)
Chain of DNA (cytosine-5)-methyltransferase 1 (Homo sapiens) (P26358 whole entry): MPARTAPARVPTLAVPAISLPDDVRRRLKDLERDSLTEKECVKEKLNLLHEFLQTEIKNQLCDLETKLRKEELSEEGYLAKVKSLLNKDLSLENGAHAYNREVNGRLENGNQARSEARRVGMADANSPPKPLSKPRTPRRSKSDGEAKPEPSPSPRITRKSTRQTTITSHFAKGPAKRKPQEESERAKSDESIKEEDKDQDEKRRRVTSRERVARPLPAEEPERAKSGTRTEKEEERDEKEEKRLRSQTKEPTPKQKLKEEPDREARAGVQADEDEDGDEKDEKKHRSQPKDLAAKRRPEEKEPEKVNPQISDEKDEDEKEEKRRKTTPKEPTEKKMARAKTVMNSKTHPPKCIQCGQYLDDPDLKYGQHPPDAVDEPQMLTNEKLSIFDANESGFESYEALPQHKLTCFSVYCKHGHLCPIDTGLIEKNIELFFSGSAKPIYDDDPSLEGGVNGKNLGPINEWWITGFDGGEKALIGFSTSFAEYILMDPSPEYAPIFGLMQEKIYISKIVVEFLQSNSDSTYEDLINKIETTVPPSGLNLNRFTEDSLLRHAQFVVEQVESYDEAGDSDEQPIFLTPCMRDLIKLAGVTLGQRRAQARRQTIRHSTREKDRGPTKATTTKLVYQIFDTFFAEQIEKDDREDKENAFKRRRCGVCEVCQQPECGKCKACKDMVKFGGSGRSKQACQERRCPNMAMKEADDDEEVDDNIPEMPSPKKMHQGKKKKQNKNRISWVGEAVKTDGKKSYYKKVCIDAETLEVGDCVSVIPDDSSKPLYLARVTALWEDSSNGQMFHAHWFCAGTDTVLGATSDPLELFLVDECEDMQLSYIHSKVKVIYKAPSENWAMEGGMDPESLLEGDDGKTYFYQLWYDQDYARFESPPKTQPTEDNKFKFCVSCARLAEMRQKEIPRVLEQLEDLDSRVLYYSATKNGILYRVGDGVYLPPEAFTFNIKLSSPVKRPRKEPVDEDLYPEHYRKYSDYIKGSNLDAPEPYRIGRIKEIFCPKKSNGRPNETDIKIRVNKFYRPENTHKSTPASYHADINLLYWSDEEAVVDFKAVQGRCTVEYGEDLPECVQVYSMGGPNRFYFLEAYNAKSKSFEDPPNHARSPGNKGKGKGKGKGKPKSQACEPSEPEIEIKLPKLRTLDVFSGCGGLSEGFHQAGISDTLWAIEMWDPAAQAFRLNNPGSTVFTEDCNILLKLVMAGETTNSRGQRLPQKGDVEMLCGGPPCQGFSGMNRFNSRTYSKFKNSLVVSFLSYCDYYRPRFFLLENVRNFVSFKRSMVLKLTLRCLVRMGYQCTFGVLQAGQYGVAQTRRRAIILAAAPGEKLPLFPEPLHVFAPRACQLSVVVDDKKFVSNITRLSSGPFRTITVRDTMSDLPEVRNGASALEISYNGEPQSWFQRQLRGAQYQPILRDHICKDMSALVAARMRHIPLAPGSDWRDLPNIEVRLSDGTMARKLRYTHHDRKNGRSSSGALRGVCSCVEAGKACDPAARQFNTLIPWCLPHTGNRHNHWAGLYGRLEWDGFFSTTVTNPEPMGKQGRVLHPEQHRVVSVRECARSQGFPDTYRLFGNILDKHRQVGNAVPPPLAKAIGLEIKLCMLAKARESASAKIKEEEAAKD

[22] = target: T1, Histone-lysine N-methyltransferase SMYD3 (Homo sapiens); assay: Binding affinity to recombinant human SMYD3 expressed in Escherichia coli assessed as change in gibbs binding free energy by isothermal titration calorimetry; summary of the method: as §2
[23] = target: High affinity nerve growth factor receptor (Homo sapiens, UniProt P04629); assay: Inhibition of human TRK-A
[24] = target: Protein arginine N-methyltransferase 3 (Homo sapiens) (UniProt O60678); assay: Inhibition of PRMT3 (unknown origin)
Chain of Protein arginine N-methyltransferase 3 (Homo sapiens) (O60678 2-531 limits assumed): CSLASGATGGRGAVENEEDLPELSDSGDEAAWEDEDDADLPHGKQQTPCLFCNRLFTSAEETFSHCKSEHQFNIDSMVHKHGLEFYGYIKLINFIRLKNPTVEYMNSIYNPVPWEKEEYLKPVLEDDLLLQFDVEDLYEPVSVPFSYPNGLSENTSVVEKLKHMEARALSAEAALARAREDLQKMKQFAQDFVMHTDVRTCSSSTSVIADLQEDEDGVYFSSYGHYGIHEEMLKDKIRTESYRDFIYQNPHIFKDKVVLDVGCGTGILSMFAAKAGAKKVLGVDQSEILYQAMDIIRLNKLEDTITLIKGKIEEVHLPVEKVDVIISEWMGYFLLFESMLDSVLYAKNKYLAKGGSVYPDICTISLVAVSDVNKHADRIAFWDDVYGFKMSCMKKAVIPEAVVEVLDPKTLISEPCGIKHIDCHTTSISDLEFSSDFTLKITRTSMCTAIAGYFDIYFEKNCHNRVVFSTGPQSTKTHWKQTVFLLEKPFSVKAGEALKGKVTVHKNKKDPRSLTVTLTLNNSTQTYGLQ

[25] = target: T2, Histone-lysine N-methyltransferase SMYD3 (Homo sapiens, UniProt Q9H7B4); assay: Binding affinity to recombinant human SMYD3 expressed in Escherichia coli at varying 3H SAM substrate concentration of upto 3.5 uM with 10 fold Km concentration by scintillation proximity assay; summary of the method: as §1
T2 sequence (Q9H7B4 whole entry): T1 sequence (whole entry)

[26] = target: Protein arginine N-methyltransferase 7 (Homo sapiens) (UniProt Q9NVM4); assay: Inhibition of PRMT7 (unknown origin)
[27] = target: Protein arginine N-methyltransferase 5 (Homo sapiens) (UniProt O14744); assay: Inhibition of PRMT5 (unknown origin)
Chain of Protein arginine N-methyltransferase 5 (Homo sapiens) (O14744 whole entry): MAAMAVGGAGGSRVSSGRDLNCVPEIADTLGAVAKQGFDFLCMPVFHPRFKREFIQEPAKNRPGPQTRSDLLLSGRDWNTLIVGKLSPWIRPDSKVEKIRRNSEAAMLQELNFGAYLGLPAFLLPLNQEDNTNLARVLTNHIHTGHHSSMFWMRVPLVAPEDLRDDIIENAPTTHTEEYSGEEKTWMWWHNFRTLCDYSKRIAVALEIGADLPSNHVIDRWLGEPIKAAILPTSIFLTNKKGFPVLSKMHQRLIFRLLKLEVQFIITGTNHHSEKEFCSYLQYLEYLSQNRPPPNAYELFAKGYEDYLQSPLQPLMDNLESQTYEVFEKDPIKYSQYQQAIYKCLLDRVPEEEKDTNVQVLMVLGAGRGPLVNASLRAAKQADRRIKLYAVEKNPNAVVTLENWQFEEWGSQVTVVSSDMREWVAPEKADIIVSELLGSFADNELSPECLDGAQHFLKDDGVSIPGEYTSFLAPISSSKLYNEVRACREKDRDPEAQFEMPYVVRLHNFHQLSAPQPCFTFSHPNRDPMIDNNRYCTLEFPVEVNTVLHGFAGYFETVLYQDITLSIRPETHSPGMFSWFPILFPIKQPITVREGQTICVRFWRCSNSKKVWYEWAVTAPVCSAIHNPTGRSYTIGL

inhibition [1]: inactive
IC50 [2]: > 20 µM
fold change (FC) [3]: 4
inhibition [4]: inactive
inhibition [5]: inactive
deltaTm [6]: 8.34 K
IC50 [8]: > 20 µM
-TdeltaS [9]: -5 kcal/mol
deltaS [9]: 17 cal/mol.K
inhibition [10]: inactive
inhibition [11]: inactive
inhibition [12]: inactive
IC50 [13]: > 20 µM
logD [14]: 1.9
IC50 (MDA-MB-231): > 10 µM
IC50 [15]: > 20 µM
IC50 [16]: > 20 µM
IC50 (Aurora kinase A): > 20 µM
IC50 [17]: > 20 µM
inhibition [18]: inactive
IC50 [19]: > 20 µM
inhibition [20]: inactive
inhibition [21]: inactive
deltaG [22]: -9.2 kcal/mol
IC50 [23]: > 20 µM
inhibition [24]: inactive
IC50 [25]: Not Active
inhibition [26]: inactive
inhibition [27]: inactive
SMILES: C[C@H]1CC(=O)Nc2cc(C(=O)NCCC3CC3)ccc2N1C(=O)N1CC2CC2C1 (stereo partly specified)
IC50 [7]: > 10 µM
IC50 (KYSE-30): > 10 µM
